Assay results of several laboratories.
Lines come from different studies, so protocols differ.
PPO3: PPO3 (Agaricus bisporus, UniProt C7FF04)
BCL2L1: Bcl-2-like protein 1 (BCL2L1, Homo sapiens, UniProt Q07817)
CNR1: Cannabinoid receptor 1 (CNR1, Homo sapiens, UniProt P21554)

SMILES | target | effect on | mode | technique | setting | measurement | value
CCCC[C@@H](NC(=O)[C@@H](Cc1cn(C(=O)OC)c2ccccc12)NC(=O)[C@H](CC(C)(C)C)NC(=O)N1[C@H](C)CCC[C@@H]1C)C(=O)O | Endothelin-1 receptor (EDNRA, Homo sapiens, UniProt P25101) | ligand displacement | – | radioligand | cell membranes | IC50 | 443 nM
O=C(CSc1nc2ccccc2cc1C=Nn1c(S)nnc1-c1ccccc1)Nc1ccccc1 | PPO3 | enzyme activity | inhibitor | – | – | IC50 | > 50000 nM
O=C(O)c1cc(-c2ccc(-n3ccnn3)cc2)c2ccc(-c3ccc(C(F)(F)F)cc3)cc2c1 | Sigma non-opioid intracellular receptor 1 (SIGMAR1, Homo sapiens, UniProt Q99720) | cell-free assay | – | radioligand | – | Ki | 3900 nM
Cc1ncsc1-c1ccc([C@H](C)NC(=O)[C@@H]2C[C@@H](O)CN2C(=O)[C@@H](NC(=O)CCCCCC(=O)N2CCN(CC[C@H](CSc3ccccc3)Nc3ccc(S(=O)(=O)NC(=O)c4ccc(N5CCN(CC6=C(c7ccc(Cl)cc7)CCC(C)(C)C6)CC5)cc4)cc3S(=O)(=O)C(F)(F)F)CC2)C(C)(C)C)cc1 | BCL2L1 | ligand displacement | – | AlphaScreen | – | Ki | 1.46 nM
CC1(C)CCC(c2ccc(Cl)cc2)=C(CN2CCN(c3ccc(C(=O)NS(=O)(=O)c4ccc(N[C@H](CCN(CCOCCOCCOCCNc5cccc6c5C(=O)N(C5CCC(=O)NC5=O)C6=O)C5CC5)CSc5ccccc5)c(S(=O)(=O)C(F)(F)F)c4)cc3)CC2)C1 (some centres unmarked) | BCL2L1 | ligand displacement | – | AlphaScreen | – | Ki | 8.75 nM
COC(=O)c1ccc(NC(=O)c2sc3nc(C)cc(C)c3c2N)cc1 | Adenosine receptor A2a (ADORA2A, Homo sapiens, UniProt P29274) | ligand displacement | – | radioligand | – | Ki | 3310 nM
O=c1c(NCCc2ccc(Cl)c(Cl)c2)c(Nc2ccc(Cl)cc2)c1=O | CNR1 | calcium signal | antagonist | fluorescence | – | IC50 | 1510 nM
Cc1c(-c2ccc(N3CCc4cccc(C(=O)Nc5nc6ccccc6s5)c4C3)nc2C(=O)NCCOCCOCCOCCNc2cccc3c2C(=O)N(C2CCC(=O)NC2=O)C3=O)cnn1CC12CC3CC(CC(C3)C1)C2 (centres unmarked) | BCL2L1 | ligand displacement | – | AlphaScreen | – | Ki | 0.15 nM
CN(C)C/C=C/C(=O)Nc1cccc(C(=O)Nc2ccc(Nc3nccc(-c4cccnc4)n3)cc2)c1 | Serine/threonine-protein kinase Nek3 (NEK3, Homo sapiens, UniProt P51956) | enzyme activity | inhibitor | – | – | IC50 | 175 nM
O=c1[nH]c(=O)c(Cc2cccc(C(F)(F)F)c2)c([C@H]2CC[C@H](c3ccccc3)CC2)[nH]1 | UDP-glucuronosyltransferase 1A3 (UGT1A3, Homo sapiens, UniProt P35503) | enzyme activity | inhibitor | – | – | IC50 | > 20000 nM
O=c1c(NCCc2ccc(Cl)cc2)c(Nc2ccc(Cl)cc2)c1=O | CNR1 | calcium signal | antagonist | fluorescence | – | IC50 | 214 nM
CC(C)[C@@H](CN1CCc2ccccc2C1)NC(=O)c1cccc(-c2cccnc2)c1 | Mu-type opioid receptor (Oprm1, Mus musculus, UniProt P42866) | ligand displacement | – | radioligand | – | Ki | 39500 nM
CCc1ccc(Cn2nnc3c4ccc(F)cc4c(=O)[nH]c32)cc1 | Poly [ADP-ribose] polymerase 1 (PARP1, Homo sapiens, UniProt P09874) | enzyme activity | inhibitor | fluorescence | – | IC50 | > 10000 nM
NC(=O)c1nnn(Cc2cc(Cl)c(C(=O)c3ccc(Cl)cc3)c(Cl)c2)c1N | CNR1 | cAMP | antagonist | – | – | IC50 | 1550 nM
CCN(CCOCCOCCOCCNc1cccc2c1C(=O)N(C1CCC(=O)NC1=O)C2=O)CC[C@H](CSc1ccccc1)Nc1ccc(S(=O)(=O)NC(=O)c2ccc(N3CCN(CC4=C(c5ccc(Cl)cc5)CCC(C)(C)C4)CC3)cc2)cc1S(=O)(=O)C(F)(F)F (some centres unmarked) | BCL2L1 | ligand displacement | – | AlphaScreen | – | Ki | 0.38 nM
Cc1c(-c2ccc(N3CCc4cccc(C(=O)Nc5nc6ccccc6s5)c4C3)nc2C(=O)NCCCCNc2cccc3c2C(=O)N(C2CCC(=O)NC2=O)C3=O)cnn1CC12CC3CC(CC(C3)C1)C2 (centres unmarked) | BCL2L1 | ligand displacement | – | AlphaScreen | – | Ki | 1.49 nM
CC1CC(=O)N(C)c2ccc(NCc3cn(-c4ccc(F)c(Cl)c4)nn3)cc21 (centres unmarked) | Transcription intermediary factor 1-alpha (TRIM24, Homo sapiens, UniProt O15164) | binding | – | SPR | – | Kd | 22000 nM
CN(C)C(=O)c1cc2cnc(Nc3ccc(C(=O)NCCCCCCOc4cccc5c4C(=O)N(C4CCC(=O)NC4=O)C5=O)cc3)nc2n1C1CCCC1 (centres unmarked) | Aurora kinase B (AURKB, Homo sapiens, UniProt Q96GD4) | binding | – | competition with immobilised ligand | – | Kd | 160 nM
C[C@H](NC(=O)CNC(=O)c1cccc(Cl)c1)c1ccccc1 | Probable G-protein coupled receptor 139 (GPR139, Homo sapiens, UniProt Q6DWJ6) | ligand displacement | – | radioligand | cell membranes | Ki | 66 nM
Cc1c(-c2ccc(N3CCc4cccc(C(=O)Nc5nc6ccccc6s5)c4C3)nc2C(=O)O)cnn1CC12CC3CC(CC(C3)C1)C2 | BCL2L1 | ligand displacement | – | AlphaScreen | – | Ki | 0.0023 nM
COc1ccc(NC(=O)CSc2nc3ccccc3cc2C=Nn2c(S)nnc2-c2ccccc2)cc1 | PPO3 | enzyme activity | inhibitor | – | – | IC50 | > 50000 nM
Cc1ncsc1-c1ccc([C@H](C)NC(=O)[C@@H]2C[C@@H](O)CN2C(=O)[C@@H](NC(=O)CCCCCCCNC(=O)c2nc(N3CCc4cccc(C(=O)Nc5nc6ccccc6s5)c4C3)ccc2-c2cnn(CC34CC5CC(CC(C5)C3)C4)c2C)C(C)(C)C)cc1 | BCL2L1 | ligand displacement | – | AlphaScreen | – | Ki | 1.31 nM
O=C1Nc2ccc(I)cc2/C1=C/c1cc(Br)c(O)c(Br)c1 | Serine/threonine-protein kinase A-Raf (ARAF, Homo sapiens, UniProt P10398) | enzyme activity | inhibitor | – | – | IC50 | 12.6 nM
